Screening data deposited in PubChem by several laboratories.
Most compounds without a hit are left out; they make up all but 1.5% or so of the library.
Dynein transport: inhibitors of GR-EGFP nuclear translocation, primary screen, dynein cargo transport inhibitor project, imaging, high-content, 3617.4 mouse cells; test concentration mostly 20 µM; stimulated with dexamethasone, 1 µM; stronger effect = lower value; z-score, hits read low; 220,000 compounds, 0.47% hits; AID 1381, 2008;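 active = plate z-score of nuclear minus cytoplasmic receptor signal below a set negative limit, without overly bright fluorescence or cell loss, cut at about -3.5 in these data, passing the limit was not always enough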;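 also: z-score of nuclear minus cytoplasmic ring GR-EGFP intensity difference per well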
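Also added: dexamethasone, 1.0 µM final. Medium: tet-free, stripped-serum medium. Detection: fixed, Hoechst-stained cells imaged at 10x for EGFP. Read-out: nuclear-to-cytoplasmic GR-EGFP distribution per well. Times: induction 48 h, compound 1 h, agonist 30 min.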
TbHK1 inh: Trypanosoma brucei hexokinase 1 inhibitors, primary screen, biochemical, G6PDH-coupled NADH absorbance, MLSCN library | 220,000 compounds, 0.11% hits | inhibition, % at 10 µM | hexokinase 1 [Trypanosoma brucei] | recombinant TbHK1, G6PDH-coupled NADH A340;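 active = inhibition of 50% or more in the single-dose primary screen; inactive = inhibition below 50%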
L929 necroptosis: inhibitors of zVAD-triggered necroptosis, primary screen, L929 cells; L929 zVAD necroptosis rescue, ATP luminescence, 24 h; with zVAD 60 µM; viability rescue, % at 10 µM; 220,000 compounds, 0.38% hits;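 active = activation, scaled between plate controls, above about 75%, limit read from the data; inactive = activation under that limit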;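 also: 0% = zVAD with DMSO and 100% = DMSO alone without zVAD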
TNF necrop inh: inhibitors of TNF-alpha triggered necroptosis, primary screen, cell-based, Jurkat FADD-/-, single concentration; Jurkat FADD-/- TNF necroptosis rescue, ATP luminescence, 24 h; 0 = TNF only, 100 = no-TNF cells; activation (protection from cell death), % at 10 µM; 220,000 compounds, 0.068% hits; AID 463075, 2010;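 active = activation, meaning protection from cell death, of at least 50% relative to plate controls; inactive = activation below 50%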;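 also: necroptosis triggered by 40 ng/mL TNF-alpha added together with compound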
S1P4 antag: S1P4 receptor antagonists, primary screen, cell-based | Sphingosine 1-phosphate receptor 4 (Homo sapiens), O95977 | S1P4-expressing cells, antagonist mode, reporter read-out | inhibition, % at 4.98 µM | 220,000 compounds, 0.26% hits | AID 1510, 2009; in the data active = inhibition above about 29%;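 also: 0% = wells stimulated with agonist and 100% = vehicle wells without agonist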
Target sequence (O95977 whole entry, looked up): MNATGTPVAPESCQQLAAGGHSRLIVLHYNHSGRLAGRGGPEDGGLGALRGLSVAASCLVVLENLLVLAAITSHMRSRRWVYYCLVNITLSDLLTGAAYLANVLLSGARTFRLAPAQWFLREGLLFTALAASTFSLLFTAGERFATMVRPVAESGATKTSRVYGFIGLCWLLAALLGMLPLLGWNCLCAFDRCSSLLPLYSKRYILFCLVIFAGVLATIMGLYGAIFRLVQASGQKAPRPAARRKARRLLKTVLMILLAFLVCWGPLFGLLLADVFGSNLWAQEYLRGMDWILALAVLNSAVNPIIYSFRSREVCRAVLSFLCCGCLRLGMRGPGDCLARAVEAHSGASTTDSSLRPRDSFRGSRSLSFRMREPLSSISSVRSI
S1P4 agonist: S1P4 receptor agonists, primary screen, cell-based | S1P4-expressing cell line, agonist reporter assay | activation, % at 4.98 µM | 220,000 compounds, 0.35% hits; in the data active = activation above about 11%;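 also: 0% = DMSO vehicle and 100% = reference agonist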
G6PDH ctr: Leuconostoc G6PDH inhibition, confirmation, counter-screen for TbHK1 inhibitor project, biochemical, DPI cherry-picked compounds, single concentration. shares compounds with TbHK1 inh. purified G6PDH, NADH absorbance, 1 h. inhibition, % at 10 µM. 210 compounds, 7% hits. AID 2516, 2010;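 active = at least 50% inhibition in the glucose-6-phosphate dehydrogenase coupled counterscreen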
TbHK1 rescreen: TbHK1 inhibitor retest, confirmation, biochemical, DPI cherry-picked primary actives; shares compounds with TbHK1 inh; recombinant TbHK1, G6PDH-coupled NADH A340 absorbance; inhibition, % at 10 µM; 210 compounds, 10% hits; AID 2560, 2010;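 active = inhibition of at least 50% in both of the two screening runs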;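 also: 0% and 100% set by the maximum and minimum signal control wells on each plate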
The depositor's hits bear a star; · = not tested or not shown.

SMILES	Dynein transport	TbHK1 inh	L929 necroptosis	TNF necrop inh	S1P4 antag	S1P4 agonist	G6PDH ctr	TbHK1 rescreen
O=C(c1ccccn1)N1CCN(S(=O)(=O)c2ccccc2)CC1	-0.685	1.1	2.5	-0.1	2.4	0.8	·	·
Cc1ccc(/C=C2/NC(=O)N(Cc3ccccc3F)C2=O)s1	-1.27	-0.3	2.4	1.1	11.7	0.3	·	·
Cc1nc([N+](=O)[O-])c(NCCO)n1Cc1ccccc1	0.676	-8.4	0.7	0.4	-2.8	1.1	·	·
COc1ccc(N2CC(C(=O)Nc3cc(C)ccn3)CC2=O)cc1 (configuration not stated)	-0.272	-11.1	0.1	7.0	-14.1	1.0	·	·
COc1ccc(NC(=O)C2CC(=O)N(c3cccc(C)c3C)C2)cc1 (configuration not stated)	-0.842	55.9*	3.1	0.3	-13.2	0.1	-5.7	-0.8
O=C1C2C3C=CC(C2C(=O)N1C1CCCCC1)C1C2C(=O)N(C4CCCCC4)C(=O)C2C31 (configuration not stated)	0.597	-0.3	-0.6	1.0	-3.8	-1.5	·	·
O=C(COC(=O)c1ccc[nH]c1=O)NC1CCCc2ccccc21 (configuration not stated)	-0.234	-10.2	-0.4	0.8	-1.9	0.3	·	·
O=c1cc(-c2ccc(C3CCCCC3)cc2)[nH][nH]1	1.2	2.3	0.6	-2.1	2.6	1.4	·	·
CN(CCC#N)C(=O)COC(=O)c1ccc(Cl)c(S(N)(=O)=O)c1	-0.125	1.0	-0.5	-1.4	-18.3	1.2	·	·
CCCOc1ccc(C(CC(=O)O)NC(=O)C23CC4CC(CC(C4)C2)C3)cc1 (configuration not stated)	-0.459	60.3*	0.6	0.4	15.2	-1.8	-29.9	2.3
CCCCCOC(=O)NCC(O)c1ccccc1 (configuration not stated)	-0.561	52.7*	0.2	1.8	-17.4	2.2	-1.5	2.6
O=c1/c(=C\c2cccnc2)sc2nc3ccccc3n12	-0.371	-2.5	0.1	-0.2	-1.4	-2.3	·	·
COC(=O)[C@@]1(Cc2ccc(F)cc2)[C@H]2c3cc(C(=O)N(C)C)n(C[C@H](O)CO)c3C[C@H]2CN1C(=O)c1ccccc1	-0.0379	-2.9	2.8	0.8	-2.5	0.9	·	·
O=c1/c(=C/c2cn(-c3ccccc3)nc2-c2ccc(F)cc2)sc2nc3ccccc3n12	0.565	-5.3	0.7	-1.6	-10.3	-0.7	·	·
O=C(OCCN1C(=O)c2cccc3c(N4CCOCC4)ccc(c23)C1=O)c1ccccc1Cl	0.965	27.4	1.5	-2.3	-15.7	0.9	·	·
C#CCOCCOCCOCCNc1nc(N2CCN(C(=O)C(Cc3cc4ccccc4[nH]3)n3cc(C(N)Cc4ccc(O)cc4)nn3)CC2)nc(N2CCN(C(=O)C(Cc3cc4ccccc4[nH]3)n3cc(C(N)Cc4ccc(O)cc4)nn3)CC2)n1 (configuration not stated)	0.668	53.1*	-0.7	0.1	-16.5	0.3	88.3*	20.1
COC(=O)C1C(c2ccccc2)C(C(=O)N2CCN(C)CC2)C1c1ccccc1 (configuration not stated)	0.793	53.3*	-0.2	-1.2	-15.0	-0.8	-9.8	-13.8
O=C(O)/C=C/c1ccc([N+](=O)[O-])o1	-0.542	-18.3	-0.3	-2.0	-1.0	1.2	·	·
COc1cc(N/C(N)=N/c2nc(C)cc(C)n2)c(OC)cc1Cl	0.901	5.3	-1.6	0.3	1.1	1.4	·	·
CSc1nnc(-c2ccccc2)o1	-0.787	54.9*	0.0	0.0	-24.4	1.0	-3.6	2.2
CC(C)c1[nH]nc2c1C(c1cccnc1)C(C#N)=C(N)O2 (configuration not stated)	-0.805	51.9*	0.1	-0.5	-3.5	0.6	-10.8	3.8
COc1ccc(CCNC(=O)Cn2nnc(-c3ccc(N4CCOCC4)cc3)n2)cc1OC	-0.707	51.1*	-0.1	-0.3	-13.7	0.4	-19.3	-17.0
O=C1CSC(=S)N1/N=C/c1ccc(O)c(O)c1O	0.389	50.3*	-0.3	-5.7	-5.0	-0.7	-48.6	34.6
COc1cccc(CNC(=O)c2ccc3nc[nH]c3c2)c1	-0.38	66.8*	-0.1	-0.3	-22.5	1.6	-0.5	-0.9
COc1ccc(CC(=O)OC(C)CN2CCCC2)cc1 (configuration not stated)	3.05	55.5*	3.5	0.7	-14.5	-2.9	0.3	-3.2
SMILES	Dynein transport	TbHK1 inh	L929 necroptosis	TNF necrop inh	S1P4 antag	S1P4 agonist	G6PDH ctr	TbHK1 rescreen
CCC(=O)N1CCc2cc(S(=O)(=O)CCC(=O)NCCC3=CCCCC3)ccc21	0.284	67.9*	1.2	-0.9	-10.6	2.1	-9.7	3.4
Cc1c(Cl)cccc1NC(=O)Cc1ccc([N+](=O)[O-])cc1	-0.432	-2.5	2.5	0.4	-9.9	1.0	·	·
O=C(CSc1nc(-c2ccco2)cc(C(F)(F)F)n1)NCCCN1CCOCC1	0.179	-24.0	1.2	0.4	1.5	1.5	·	·
c1ccc(-c2cnc(-c3ccccc3)nc2)cc1	-0.755	59.3*	0.0	0.0	4.9	0.7	-31.9	-22.9
O=C(CN1CCN(Cc2ccccc2)CC1)N1CCCc2c1c(=O)oc1ccc(O)cc21	0.676	54.1*	0.2	-0.3	-4.4	2.4	8.2	-26.0
Cc1ccc(S(=O)(=O)NC(C(=O)Oc2ccc3ccc(=O)oc3c2)c2ccccc2)cc1 (configuration not stated)	-2.06	-11.6	0.8	1.2	-4.3	5.1	·	·
CCS(=O)(=O)c1ccc(O)c(NC(=O)Nc2ccccc2)c1	2.05	50.4*	-0.1	1.6	-0.3	-0.6	-3.3	1.5
CCC(=O)N1c2ccc(S(=O)(=O)CCC(=O)NCCC3=CCCCC3)cc2CC1C (configuration not stated)	-0.163	-1.7	0.8	-1.0	7.9	0.8	·	·
CC(=O)Nc1ccc(NC(=O)C2CC(=O)N(c3cccc(C)c3C)C2)cc1 (configuration not stated)	-0.753	51.2*	0.2	0.6	-2.8	0.3	-7.1	-0.7
